The source of these data is paper PMC4844355 (Cellular and Molecular Gastroenterology and Hepatology, 2016).

The subject of series [1] is loperamide-induced mouse model of constipation. The series is described as follows: Loperamide-induced constipation model in wild-type mice. Type of series: in vivo. To be noted: for Normalization of stool output as percent of the maximal CFTRact-J027 response: 0.5 mg/kg oral; for Stool weight, pellet number and water content (3 hours): 10 mg/kg intraperitoneal, loperamide-treated wild-type mice. The procedure, abridged:
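Female CD1 mice (8–10 wk) given loperamide 0.3 mg/kg IP. Test compound (0.1–10 mg/kg) or vehicle given IP at the same time, or orally 1 h before. Mice then housed singly in metabolic cages and stool collected for 3 h: total weight, pellet number, and water content after drying at 80°C for 24 h. Mean ± SEM; 6 mice per group, dose-response 4–6 per group.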

Series [2] concerns constipation-predominant irritable bowel syndrome patients. To be noted: cited from earlier work.
The target in a further series is human wild-type CFTR (Homo sapiens, UniProt P13569). The experiment in a line: Short-circuit current in FRT cells expressing wild-type human CFTR. Type of series: cell-based. The gist of the method: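 FRT cells stably expressing wild-type human CFTR grown on porous filters. Basolateral membrane permeabilized with 250 μg/mL amphotericin B. Apical side given a Cl⁻ gradient (65 mmol/L NaCl replaced by Na gluconate, 2 mmol/L CaCl2) against HEPES-buffered basolateral saline, pH 7.3, 37°C. Forskolin, test compound, then CFTRinh-172 (10 μmol/L) added. Concentration dependence: mean ± SEM, n = 3 cultures.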

A further series has as its target ΔF508-CFTR (Homo sapiens, UniProt P13569, DEL508-508). The experiment in a line: Short-circuit current in FRT cells expressing ΔF508-CFTR. The format is cell-based. The settings on record: FRT cells expressing ΔF508-CFTR after overnight incubation with corrector VX-809. The procedure, abridged:
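Short-circuit current in FRT cells expressing ΔF508-CFTR, pre-corrected with 3 μmol/L VX-809 at 37°C for 24 h. Responses recorded to added forskolin, test compound and VX-770, with CFTRinh-172 (10 μmol/L) where indicated. Traces representative of 3 experiments.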

For a further series, the system named is cAMP. The series is described as follows: GloSensor luminescence cAMP assay in FRT null cells. Type of series: cell-based, rat. The settings on record: 5 μmol/L, 10 minutes. The gist of the method: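 FRT null cells stably transfected with a GloSensor cAMP plasmid, grown to confluence and washed 3× in PBS. Incubated 10 min with 5 μmol/L test compound, without or with forskolin (100 nmol/L). cAMP read by luminescence. Positive controls: forskolin 100 nmol/L and 20 μmol/L, forskolin plus IBMX 100 μmol/L. Mean ± SEM, n = 4–8.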

The test system of series [3] is cystic fibrosis mice (ΔF508 homozygous). The format is in vivo, mouse. The settings on record: loperamide model; cystic fibrosis mice lacking functional CFTR. The procedure, abridged: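 ΔF508-homozygous cystic fibrosis mice run in the same loperamide protocol as wild-type mice (0.3 mg/kg IP, test compound or vehicle). Stool collected for 3 h in metabolic cages; weight, pellet number, and water content measured after drying at 80°C for 24 h. 3–6 mice per group.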

Series [4] relates to loperamide-treated wild-type mice. The series is described as follows: Whole-gut transit time in loperamide-treated wild-type mice. Type of series: in vivo, mouse. To be noted: 10 mg/kg IP with loperamide at zero time. The procedure, abridged:
(§1)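 Marker (200 μL; 5% Evans Blue, 5% gum Arabic) given by oral gavage at zero time. At the same time, loperamide (0.3 mg/kg) and test compound (10 mg/kg) or vehicle given IP, to wild-type or cystic fibrosis mice. Whole-gut transit time taken as the time the marker appears in stool.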

In a further series the test system is cystic fibrosis mice. The experiment in a line: Whole-gut transit time in cystic fibrosis mice. The settings on record: 10 mg/kg IP. The format is in vivo, mouse. The gist of the method: as §1
The test system of series [5] is isolated mouse ileum and colon strips. The series is described as follows: Ex vivo contractility of isolated intestinal strips. The settings on record: added alone or in the presence of 10 μmol/L loperamide.
The test system of series [6] is closed midjejunal loops in wild-type mice. The experiment in a line: Intestinal fluid secretion in closed midjejunal loops, wild-type mice. Type of series: in vivo, mouse. To be noted: 100 μg per loop, 90 minutes. The gist of the method: (§2)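 Mice fasted 24 h with 5% dextrose water only, then anaesthetised with isoflurane and kept at 36–38°C. Closed midjejunal loops (2–3 cm) tied off by sutures and injected with 100 μL vehicle or 100 μg test compound in vehicle. Incision closed and mice recovered. Loops removed at 90 min; loop weight/length taken as fluid secretion. 4 loops per group.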

For series [7], the system named is closed midjejunal loops in cystic fibrosis mice. The experiment in a line: Intestinal fluid secretion in closed midjejunal loops, cystic fibrosis mice. The format is in vivo, mouse. To be noted: 100 μg per loop, 90 minutes. The procedure, abridged: as §2
Series [8] has as its system closed midjejunal loops of cystic fibrosis mice. The experiment in a line: Intestinal fluid absorption in closed midjejunal loops, cystic fibrosis mice. The settings on record: 100 μg per loop, 30 minutes. Type of series: in vivo, mouse.
A short description of series [9]: In vitro metabolic stability in mouse liver microsomes. The format is in vitro ADME. The procedure, abridged:
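Test compound (5 μmol/L) incubated at 37°C for set times with mouse liver microsomes (1 mg protein/mL) in 100 mmol/L potassium phosphate with 1 mmol/L NADPH. Reaction chilled on ice and extracted with ice-cold ethyl acetate, then centrifuged. Supernatant dried, residue taken up in acetonitrile:water 3:1, and parent measured by LC-MS.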
A general note: Microsomes from liver hold many membrane-bound enzymes, among them those of drug oxidation.

Series [10] can be described thus: Pharmacokinetics in mice after bolus IP or oral administration. The format is in vivo, mouse. The gist of the method:
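Female CD1 mice dosed once with 10 mg/kg test compound in saline containing 5% DMSO and 10% Kolliphor HS 15, IP or orally. Blood taken by orbital puncture at 15, 30, 60, 150, 240 and 360 min, and plasma separated by centrifugation. Levels measured by LC-MS against calibration standards spiked into untreated mouse plasma. Mean ± SEM, 3 mice per group.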

A further series has as its system FRT cells. The series is described as follows: In vitro cytotoxicity by Alamar Blue assay. The format is cell-based, rat. The gist of the method: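 FRT cells exposed to 25 μmol/L test compound for 8 and 24 h, with viability read by Alamar Blue. Mean ± SEM, n = 3 cultures.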
For orientation: Resazurin is reduced to fluorescent resorufin, in cell work by metabolically active cells.

Series [11] is described as follows: 7-day oral toxicity study in mice. The format is in vivo, mouse. The gist of the method:
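Mice received 10 mg/kg test compound or vehicle orally once daily for 7 days. One hour after the last dose, loperamide 0.3 mg/kg IP was given and stool was collected for 3 h. At 4 h after the last dose: complete blood count, serum chemistry, body weight and lung wet/dry weight ratio. Mean ± SEM, 5 mice per group.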

A further series deals with loperamide-treated mice. The series is described as follows: Efficacy in loperamide model after 7-day chronic oral administration. Type of series: in vivo, mouse. The settings on record: 10 mg/kg orally for 7 days, loperamide 1 hour after final dose.
The nature of the next series: Solubility limit. Type of series: physicochemical.
In series [12] the test system is chronic constipation patients. To be noted: placebo 0.9; cited from earlier work.
The mark [13] stands for this setting: 10 mg/kg orally once a day for 7 days.
[14] abbreviates: 10 mg/kg orally once per day for 7 days, mean ± SEM, 5 mice.

Converted amounts (≈) assume the structure as drawn. “Also recorded” adds a separate entry of the source.

Regarding `CCCCC(F)(F)[C@@]1(O)CC[C@H]2[C@@H](CC(=O)[C@@H]2CCCCCCC(=O)O)O1` [lubiprostone, reference compound], in series [1] (loperamide-treated mice), the “Normalization of stool output as percent of the maximal CFTRact-J027 response” value came to 50%. The Overall response rate result in series [2] is given as “approximately 13%”.
Turning to `Nc1ccc([N+](=O)[O-])cc1-c1nc2ccccc2n(Cc2ccccc2)c1=O` [CFTRact-J027, 3-(2-amino-5-nitrophenyl)-1-benzylquinoxalin-2(1H)-one], at human wild-type CFTR (FRT cells expressing wild-type CFTR, 3 μmol/L), the “CFTR activation at 3 μmol/L” value is listed as “nearly full activation”. Also, on human wild-type CFTR (FRT cells, wild-type CFTR, forskolin produced minimal further increase), the “CFTR activation (short-circuit current)” value is recorded as “fully activated CFTR”. For the same compound, the “CFTR activation in the absence of forskolin” value at human wild-type CFTR (FRT cells, wild-type CFTR, no forskolin, data not shown) is reported as “Little CFTR activation”. Moreover, the “Potentiation of ΔF508-CFTR” value at ΔF508-CFTR is listed as “only a weak potentiator; also recorded: substantially less potent than ivacaftor”. For the same compound, the “Cellular cAMP, compound added alone” value in the series with cAMP is recorded as “does not increase cellular cAMP”. Moreover, the “Cellular cAMP, compound added together with forskolin” value in the series on cAMP (with forskolin) is “does not increase cAMP further”. Moreover, in [1], the “Stool weight, pellet number and water content (3 hours)” value was “normalized each of the stool parameters”. Moreover, the “Stool output and water content, oral administration” value in [1] (10 mg/kg oral 1 hour before loperamide, loperamide-treated mice) is “effective in normalizing stool output and water content”. The “Stool output and water content in control mice, oral administration” value in series [1] (10 mg/kg oral, control mice) was “no effect”. Also, the “Stool output or water content in control mice” value in series [1] (intraperitoneal, control (non-loperamide-treated) mice) is given as “did not affect stool output or water content”. In addition, in series [1] (loperamide model, intraperitoneal), the “50% effective dose, IP administration” value was found to be 2 mg/kg. In addition, the “Stool output and water content in cystic fibrosis mice” value in series [3] is “without effect”. The Whole-gut transit time result in [4] is on record as “normalized”. The “Whole-gut transit time in cystic fibrosis mice” value with cystic fibrosis mice was “no effect”. The Intestinal contraction entry in series [5] is recorded as “no effect”. Moreover, the “Increase in loop weight/length ratio (fluid secretion)” value in series [6] came to 140%. In [7], the “Loop fluid secretion in cystic fibrosis mice” value is “without effect”. Also, in series [8], the Intestinal fluid absorption result is given as “did not affect intestinal fluid absorption”. The “Original compound remaining at 60 minutes” value in series [9] (mouse liver microsomes, 60 minutes) stood at 7%. This compound yielded a half-life at 5 μmol/L in [9] (mouse, liver microsomes) of roughly 21 min. For the same compound, in [10] (female, CD1, mouse, serum, ip, 10 mg/kg), the half-life was roughly 16 min. In addition, the concentration at 30 minutes in series [10] (female, CD1, mouse, serum, po, 10 mg/kg) amounted to 180 nM. Moreover, the “Serum concentration at 150 minutes after IP administration” value in [10] (mice, 10 mg/kg IP, 150 minutes) is on record as “undetectable”. The “Blood levels after oral administration” value in [10] (mice, 10 mg/kg oral) is recorded as “less than 200 nmol/L”. Besides, the “Serum concentration at other time points after oral administration” value in series [10] (mice, 10 mg/kg oral, time points other than 30 minutes) is given as “undetectable”. Also, the Oral bioavailability result in [10] (mice, 10 mg/kg oral, 10 mg/kg) is “minimal bioavailability; also recorded: very low bioavailability”. The “Non-cytotoxic concentration relative to EC50 for CFTR activation” value with FRT cells (25 μmol/L versus EC50) is “more than 100 fold”. The “Cytotoxicity (Alamar Blue)” value in the series on FRT cells (25 μmol/L, FRT cells, 8 and 24 hours) was “did not show cytotoxicity”. Moreover, in [11] (setting [13]), the Body weight entry is listed as “did not change body weight”; the “Lung water content (lung wet/dry weight ratio)” value was “normal lung water content”; the “Major serum chemistry and blood parameters” value is “did not affect the major serum chemistry and blood parameters”. Also, in series [11] (setting [14]), the ALP level came to 53 ± 2.5 U/L, the ALT level turned out to be 44 ± 6 U/L, the AST level worked out at 105 ± 11 U/L and the Albumin level was determined as 2.9 ± 0.03 g/dL. For the same compound, in series [11] (setting [14]), the BUN level is listed as 18.4 ± 1.2 mg/dL, the Bicarbonate level is 16 ± 1.7 mmol/L, the CK level stood at 312 ± 62 U/L and the Calcium level is given as 8.5 ± 0.04 mg/dL. In series [11] (setting [14]), this compound returned a Chloride level of 115 ± 1 mmol/L, a Cholesterol level of 121 ± 6 mg/dL, a Creatinine level of 0.2 ± 0 mg/dL and a Globulin level of 2.2 ± 0.1 g/dL. In series [11] (setting [14]), the Glucose level worked out at 164 ± 6 mg/dL, the Hemoglobin level turned out to be 12.8 ± 0.3 g/dL, the Leukocyte level is on record as 1.9 ± 0.5 10^3/μL and the Phosphorus level is given as 6.8 ± 0.3 mg/dL. In series [11] (setting [14]), the Potassium level worked out at 4.4 ± 0.1 mmol/L, the Sodium level is 151 ± 0.7 mmol/L, the Thrombocyte level is 900 ± 48 10^3/μL and the Total bilirubin level is given as 0.1 ± 0 mg/dL. The Total protein level in series [11] (setting [14]) came out at 5.2 ± 0.1 g/dL. Moreover, the “Stool output and water content after chronic administration” value in the series on loperamide-treated mice is “remained effective in normalizing stool output and water content”. Also, the solubility in the series “Solubility limit” was roughly 25 µM (≈ 9.31 µg/mL).
linaclotide [reference compound]: the “Normalization of stool output as percent of the maximal CFTRact-J027 response” value in series [1] (loperamide-treated mice) stood at 35%. Also, the CSBM per week in [12] is recorded as roughly 2.5.
For the compound `Cn1c(=O)c(-c2cc([N+](=O)[O-])ccc2N)nc2ccccc21` [inactive chemical analog of CFTRact-J027, 3-(2-amino-5-nitrophenyl)-1-(methyl)-2(1H)-quinoxalinone], the “Stool weight, pellet number and water content (3 hours)” value in series [1] is “not effective”.

By half-life is commonly meant the time in which the quantity being followed falls by half. A higher half-life goes with slow decline. A word on the solubility: it is the concentration that dissolves in the medium under given conditions.
